Laboratory results as given in article PMC3089497 (The Journal of Biological Chemistry, 2011).
Values joined by “and” are separate entries in the source; they are usually repeats but may differ in a detail not shown here. Equal entries are not always repeated. Where two headings read alike, the source gives them in different places. Each block holds one molecule with its values, some of them ahead of it. Peptide text beside a SMILES is read from it. * marks the point of attachment. Cbz = O=C(OCc1ccccc1)*

Columns and labels:
p97 ATPase = p97 ATPase (Mus musculus, UniProt Q01853); test: p97 ATPase assay; assay type: biochemical
Sequence of p97 ATPase (Q01853 whole entry): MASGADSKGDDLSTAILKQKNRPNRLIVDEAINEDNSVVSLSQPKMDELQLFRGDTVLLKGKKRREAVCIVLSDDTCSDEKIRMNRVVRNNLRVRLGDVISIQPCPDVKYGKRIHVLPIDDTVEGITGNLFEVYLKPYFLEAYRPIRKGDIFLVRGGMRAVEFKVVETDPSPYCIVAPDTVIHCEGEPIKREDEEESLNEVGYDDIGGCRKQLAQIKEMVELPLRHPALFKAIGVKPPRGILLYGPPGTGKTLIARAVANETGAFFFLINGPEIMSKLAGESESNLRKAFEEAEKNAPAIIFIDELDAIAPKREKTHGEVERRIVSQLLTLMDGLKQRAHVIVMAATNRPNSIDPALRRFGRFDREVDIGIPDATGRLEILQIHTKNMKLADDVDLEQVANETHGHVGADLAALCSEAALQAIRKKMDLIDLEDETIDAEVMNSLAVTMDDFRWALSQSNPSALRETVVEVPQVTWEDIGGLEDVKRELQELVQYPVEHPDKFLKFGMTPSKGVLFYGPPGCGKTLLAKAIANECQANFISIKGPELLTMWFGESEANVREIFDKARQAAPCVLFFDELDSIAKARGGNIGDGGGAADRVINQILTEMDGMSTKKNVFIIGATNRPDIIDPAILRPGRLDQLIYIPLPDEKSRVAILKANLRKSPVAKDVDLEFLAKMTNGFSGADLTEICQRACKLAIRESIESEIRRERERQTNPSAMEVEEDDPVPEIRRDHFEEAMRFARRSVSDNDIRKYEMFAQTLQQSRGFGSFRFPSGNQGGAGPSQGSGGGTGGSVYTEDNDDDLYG

Ub^G76V-GFP [1] = test: cells; assay type: cell-based, human; details: for IC50: Homo sapiens, read-out: IC50 Ub^G76V-GFP
ODD-Luc [2] = test: ODD-Luc reporter degradation assay; assay type: cell-based, human; details: for IC50: Homo sapiens, read-out: IC50 ODD-Luc
Luc-ODC [3] = test: Luc-ODC reporter degradation assay; assay type: cell-based, human; details: for IC50: Homo sapiens, read-out: IC50 Luc-ODC
Ub^G76V-GFP [4] = test: Ub^G76V-GFP reporter accumulation assay; assay type: cell-based, human; details: for Score in Ub^G76V-GFP accumulation screen: rescreen of 160 kinase inhibitors
In short: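 Dual-reporter HeLa cells expressing UbG76V-GFP were seeded at 5000 per well and grown 16 h. They were exposed to DMSO, MG132 or test compound in modified DMEM (no phenol red, folic acid, riboflavin or vitamin B12) for 2–3 h. Two GFP images per well (100-ms exposure) were taken by automated microscopy. Mean GFP intensity per cell area was averaged over about 500 cells, background-corrected using reporter-free cells, and normalized to DMSO-treated cells.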

TCRα-GFP = test: ERAD reporter TCRα-GFP degradation in HEK293 cells; assay type: cell-based, human; details: 5 or 10 μM, 2 h CHX chase
In short: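 HEK293 cells stably expressing the ERAD reporter TCRα-GFP were pretreated with MG132 and washed. They were then incubated with CHX plus test compound for 2 h before harvest, and reporter levels were assessed by immunoblotting.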

C522A-p97 = C522A-p97 (Mus musculus, UniProt Q01853, C522A); test: In vitro ATPase assay of C522A-p97; assay type: biochemical; details: compared with wild-type p97
Sequence of C522A-p97 (Q01853 whole entry C522A): as the sequence (Q01853 whole entry) above, with C522A counted along it
In short: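 The C522A p97 mutant was made by site-directed mutagenesis of the wild-type p97 plasmid. It was assayed for in vitro ATPase activity beside wild-type p97, and inhibition was read from titration curves of test compound.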

ODD-Luc [5] = test: ODD-Luc reporter accumulation assay; assay type: cell-based, human; details: 7.5 μM for 2 h, relative to DMSO
In short: (§1)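 HeLa cells stably expressing UbG76V-GFP were lentivirally transduced with ODD-Luc or Luc-ODC and kept under puromycin (2.5 μg/ml). Cells were seeded at 5000 per well and grown 16 h. They were treated 2–3 h in modified DMEM (no phenol red, folic acid, riboflavin or vitamin B12) containing DMSO, MG132 or test compound. d-Luciferin (1 mg/ml in PBS, stock) was added, followed by 5 min shaking at room temperature. Luminescence was read with […] integration and normalized to DMSO.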

Luc-ODC [6] = test: Luc-ODC reporter accumulation assay; assay type: cell-based, human; details: 30 μM for 2.5 h, relative to DMSO
In short: as §1

[7] = read-out: IC50 p97 ATPase, in vitro, WT p97, triplicate, ± S.D.
[8] = IC50 p97 ATPase, in vitro, WT p97, triplicate, ± S.D.

IC50 (p97 ATPase; [7]): 12 ± 5 µM
Compound: CC[n+]1c(/C=C/N(C)c2ccccc2)n(-c2ccccc2)c2ccc(-c3nc4ccccc4s3)cc21 [Compound 1, Akt inhibitor IV]

Compound: O=c1[nH]c2ccccc2n1C1CCN(Cc2ccc(-c3nc4cc5[nH]cnc5cc4nc3-c3ccccc3)cc2)CC1 [Compound 2, Akt inhibitor VIII]
IC50 (p97 ATPase; [7]): 43 ± 4 µM

IC50 (Ub^G76V-GFP [1]): 16 ± 9 µM
IC50 (ODD-Luc [2]): 14 ± 11 µM
IC50 (Luc-ODC [3]): 11 ± 5 µM
IC50 (p97 ATPase): > 50 µM
Compound: CCN(CC)CCCCN1c2ccccc2Oc2ccc(Cl)cc21 [Compound 3, Akt inhibitor X]
Score in Ub^G76V-GFP accumulation screen (Ub^G76V-GFP [4]): did not score as positives

IC50 (p97 ATPase; [7]): > 50 µM
Compound: O=C1c2ccccc2-c2nc3nnnn3nc21 [Compound 4, PDK1/Akt/Flt]

Compound: COc1ccc2c(c[n+](C)c3c4cc5c(cc4ccc23)OCO5)c1OC [Compound 5, Chelerythrine chloride]
IC50 (Ub^G76V-GFP [1]): 2.2 ± 1 µM
IC50 (ODD-Luc [2]): 3.4 ± 0.2 µM
IC50 (Luc-ODC [3]): 1.9 ± 0.7 µM
IC50 (p97 ATPase; [8]): 24 ± 11 µM

Compound: CO[C@H]1[C@@H](OC)C[C@H](C)[C@@H](OC)C2=CC(=O)C=C(NC(=O)/C(C)=C/C=C\[C@H](OC)[C@@H](OC(N)=O)/C(C)=C/[C@@H]1C)C2=O [Compound 6, Herbimycin A, Streptomyces sp.]
IC50 (Ub^G76V-GFP [1]): 2.8 ± 1.6 µM
IC50 (ODD-Luc [2]): 5 ± 2 µM
Effect on Luc-ODC degradation (in words) (Luc-ODC [3]): very little activity
IC50 (Luc-ODC [3]): > 30 µM
IC50 (p97 ATPase; [8]): > 50 µM

Compound: O=[N+]([O-])C=Cc1ccc2c(c1)OCO2 [Compound 7, 3,4-methylenedioxy-β-nitrostyrene]
Stabilization of Ub^G76V-GFP (Ub^G76V-GFP [1]; 1.7 μM): 2 fold
Stabilization of Ub^G76V-GFP (in words) (Ub^G76V-GFP [1]; 7.5 μM): almost complete stabilization
IC50 (Ub^G76V-GFP [1]): 1.6 ± 0.4 µM
IC50 for p97-dependent versus p97-independent reporters (Ub^G76V-GFP [1]; fold lower, Ub^G76V-GFP vs ODD-Luc): 3.5 fold
IC50 (ODD-Luc [2]): 5.9 ± 1.5 µM
Effect on Luc-ODC degradation (in words) (Luc-ODC [3]): very little activity
IC50 (Luc-ODC [3]): > 30 µM
IC50 (p97 ATPase; [8]): ≤ 10 µM and 1.7 µM
Accumulation of Ub^G76V-GFP (Ub^G76V-GFP [4]; 7.5 or 30 μM, 3 h): < 2 fold
Score in Ub^G76V-GFP accumulation screen (Ub^G76V-GFP [4]): did not score as positives
Degradation of TCRα-GFP (TCRα-GFP): potently blocked
Activity toward C522A-p97 ATPase (in words) (C522A-p97): poor activity

Compound: CN[C@@H]1C[C@H]2O[C@@](C)([C@@H]1OC)n1c3ccccc3c3c4c(c5c6ccccc6n2c5c31)C(=O)NC4 [Compound 8, Staurosporine, Streptomyces sp.]
IC50 (p97 ATPase; [7]): > 50 µM

IC50 (p97 ATPase; [7]): 12 ± 1 µM
Compound: Cc1ccc(S(=O)(=O)/C=C/C#N)cc1 [Compound 9, BAY 11-7082]

Compound: CCn1cnc2c(Nc3cccc(Cl)c3)nc(N[C@@H]3CCCC[C@@H]3N)nc21 [Compound 10, Cdk1 Inhibitor, CGP74514A]
IC50 (p97 ATPase; [7]): 17 ± 3 µM

IC50 (p97 ATPase; [7]): 13 ± 0.5 µM
Compound: Cc1ccc(NC2=CC(=O)c3sc(C)nc3C2=O)cc1 [Compound 11, Cdk4 inhibitor III]

Compound: O=C1c2ccccc2-[n+]2ccc3c([nH]c4ccccc43)c21 [Compound 12, Fascaplysin]
IC50 (Ub^G76V-GFP [1]): 0.9 ± 0.1 µM
IC50 (ODD-Luc [2]): 6.9 ± 1.9 µM
Effect on Luc-ODC degradation (in words) (Luc-ODC [3]): very little activity
IC50 (Luc-ODC [3]): > 30 µM
IC50 (p97 ATPase; [8]): > 50 µM

IC50 (p97 ATPase; [7]): > 50 µM
Compound: Cn1nc2c3c(cccc31)C(=O)c1ccccc1-2 [Compound 14, JNK inhibitor, negative control]

Compound: COC(=O)[C@@]1(O)C[C@H]2O[C@]1(C)n1c3ccccc3c3c4c(c5c6ccccc6n2c5c31)C(=O)NC4 [Compound 15, K-252a, Nocardiopsis sp.]
IC50 (p97 ATPase; [7]): 26 ± 2 µM

IC50 (p97 ATPase; [7]): > 50 µM
Compound: O=C1NC(=O)c2cc(Nc3ccc(F)cc3)c(Nc3ccc(F)cc3)cc21 [Compound 16, PKCbII/EGFR inhibitor]

IC50 (p97 ATPase; [7]): > 50 µM
Compound: N#Cc1cnc2cnc(NCc3cccnc3)cc2c1Nc1ccc(F)c(Cl)c1 [Compound 17, Tpl2 kinase inhibitor]

Compound: O=C(O)C=Cc1ccc2c(c1)OCO2 [Compound 18, 3,4-Methylenedioxycinnamic acid]
Effect on Ub^G76V-GFP degradation (in words) (Ub^G76V-GFP [1]): greatly diminished activity

IC50 with Luc-ODC reporter relative to Ub^G76V-GFP and ODD-Luc reporters (Luc-ODC [3]; fold higher): ~3 fold
Compound: CC(C)C[C@@H](C=O)NC(=O)[C@H](CC(C)C)NC(=O)[C@H](CC(C)C)NC(=O)OCc1ccccc1 [MG132] (Cbz-Leu-Leu-Leu-aldehyde)
Ub^G76V-GFP reporter accumulation (Ub^G76V-GFP [4]; 7.5 μM for 2 h, relative to DMSO): ~20 fold
ODD-Luc reporter accumulation (ODD-Luc [5]): ~20 fold
Luc-ODC reporter accumulation (Luc-ODC [6]): 1.6 fold

Effect on ODD-Luc degradation (in words) (ODD-Luc [2]): strong stabilization
Effect on Luc-ODC degradation (in words) (Luc-ODC [3]): had no effect
Compound: NS(=O)(=O)OC[C@@H]1C[C@@H](n2ccc3c(N[C@H]4CCc5ccccc54)ncnc32)C[C@@H]1O [MLN4924]
Effect on Ub^G76V-GFP degradation (in words) (Ub^G76V-GFP [1]): had no effect
